Experimental data from PubChem BioAssay.
Several values for one entry are separate records, joined by “and”; a condition that tells them apart may be missing. Identical values can stand only once. Activity calls are given as the source filed them.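 Rule for the calls, unless noted: active = viability at or under a set limit in both replicates, limit being median viability minus 3 SD (cut at about 48% in these data, passing the limit was not always enough); inconclusive = at or under the limit in just one replicate; inactive = at or above the limit in both replicates.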

Columns and labels:
[1] = Her2 expression decrease, cell viability multiplex – SKBR3 breast tumor cells, AlphaScreen, ATP viability, primary screen (AID 461;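 active = Her2 level under about 52% in both replicate screens, with viability over 70% of control, limit read from the data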;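 for Her2 level: lower value means less Her2 protein in the cells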;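 for viability: percent of carrier control wells set as 100% viability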); conditions: SKBR3 Her2 protein level, 18-24 h, measured here: SKBR3 viability, ATP luminescence, at 10 µM
[2] = biological target: Receptor tyrosine-protein kinase erbB-2 (Homo sapiens) (UniProt P04626); test: as above; conditions: 18-24 h, at 10 µM, stronger effect = lower value
[3] = reduced viability of SK-BR-3 breast cancer cells – cell-based, 24 h, human, pilot screen (AID 572;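 active = viability at or below 10% of carrier control in both of two separate runs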;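 note: compound exposure lasted between 18 and 24 h rather than exactly 24 h; 100% = carrier-treated control wells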); conditions: SK-BR-3 viability, CellTiter-Glo luminescence, at 10 µM, stronger effect = lower value
[4] = HUVEC growth inhibition – cell-based, human, primary screen (AID 575;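 active = viability at or below 30% in both replicate assays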;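 note: 100% = median of untreated cell wells with 0.1% DMSO on each plate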); conditions: HUVEC proliferation, CellTiter-Glo luminescence, 72 h; at 10 µM; stronger effect = lower value
Method in brief: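 Test system – primary HUVEC, no more than 12 passages · Dosing – one dose, 10 µM final, 0.1% DMSO · Times – 72 h treatment at 37 °C · Measured by – ATP-based CellTiter-Glo luminescent read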

[5] = H69AR cell proliferation blockers – human, duplicate replicates, primary screen (AID 580); conditions: H69AR lung tumor cells viability, ATP luminescence, 72 h; at 10 µM; stronger effect = lower value;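 note: 100% = mean luminescence of untreated wells and 0% = no signal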
[6] = MRP1 drug-resistance reversers in H69AR cells – cell-based, doxorubicin co-treatment, pilot screen (AID 601;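 active = viability loss from added drug above about 55%, and viability with drug at most 40%, in both replicates, limit read from the data, passing the limit was not always enough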); conditions: CellTiter-Glo, 72 h, at 10 µM; for differential viability (reversal): stronger effect = higher value
[7] = yeast transport mutant growth inhibition pilot in 384-well plates, post-Golgi transport modulator project (AID 636; in the data active = inhibition above about 31%); conditions: absorbance 615 nm, about 18 h, stronger effect = higher value
[8] = growth suppression of yeast trafficking mutant, preliminary HTS, modulators of trafficking downstream of Golgi apparatus project, 1536-format plate, OD 615 nm (AID 637; in the data active = inhibition above about 30%); conditions: yeast transport mutant growth, absorbance 615 nm, 18 h; stronger effect = higher value
[9] = H69AR cells + 2 uM doxorubicin, measured here: viability with 2 uM doxorubicin, stronger effect = lower value
[10] = H69AR cells, compound alone cytotoxicity

Receptor tyrosine-protein kinase erbB-2 (Homo sapiens), sequence (P04626 whole entry, looked up): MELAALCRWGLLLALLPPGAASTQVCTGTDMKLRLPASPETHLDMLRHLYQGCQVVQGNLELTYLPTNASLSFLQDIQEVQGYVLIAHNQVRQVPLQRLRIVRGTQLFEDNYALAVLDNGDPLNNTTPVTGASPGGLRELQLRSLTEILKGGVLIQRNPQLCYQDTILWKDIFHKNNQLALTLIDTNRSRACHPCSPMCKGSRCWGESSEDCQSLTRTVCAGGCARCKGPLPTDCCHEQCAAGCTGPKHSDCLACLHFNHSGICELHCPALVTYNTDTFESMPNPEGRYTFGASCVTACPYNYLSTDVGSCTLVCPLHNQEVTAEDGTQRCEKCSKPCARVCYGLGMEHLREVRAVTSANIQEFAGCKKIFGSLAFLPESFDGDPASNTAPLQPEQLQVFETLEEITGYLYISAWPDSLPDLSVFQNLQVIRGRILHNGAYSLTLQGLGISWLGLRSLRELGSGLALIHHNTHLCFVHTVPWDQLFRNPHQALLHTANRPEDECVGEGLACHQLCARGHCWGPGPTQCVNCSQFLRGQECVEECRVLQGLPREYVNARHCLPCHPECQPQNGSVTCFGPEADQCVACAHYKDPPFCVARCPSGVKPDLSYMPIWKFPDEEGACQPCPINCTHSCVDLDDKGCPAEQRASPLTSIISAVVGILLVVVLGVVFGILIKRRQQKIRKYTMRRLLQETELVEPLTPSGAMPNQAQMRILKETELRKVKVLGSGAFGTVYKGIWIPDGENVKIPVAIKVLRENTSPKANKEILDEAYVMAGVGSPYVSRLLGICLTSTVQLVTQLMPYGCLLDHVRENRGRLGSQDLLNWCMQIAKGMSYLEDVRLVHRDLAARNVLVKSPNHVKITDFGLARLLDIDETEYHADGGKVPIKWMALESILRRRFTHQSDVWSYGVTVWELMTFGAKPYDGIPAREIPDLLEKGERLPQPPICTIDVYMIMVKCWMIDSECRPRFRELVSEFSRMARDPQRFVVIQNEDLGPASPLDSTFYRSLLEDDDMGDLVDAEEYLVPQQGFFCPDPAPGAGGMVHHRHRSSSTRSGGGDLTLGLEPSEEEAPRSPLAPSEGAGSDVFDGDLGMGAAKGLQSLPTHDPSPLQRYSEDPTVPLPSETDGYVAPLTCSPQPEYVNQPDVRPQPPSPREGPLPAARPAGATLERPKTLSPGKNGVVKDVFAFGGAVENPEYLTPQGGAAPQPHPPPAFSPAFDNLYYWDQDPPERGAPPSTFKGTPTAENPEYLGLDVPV

| SMILES | viability [1] [%] | Her2 level [2] | viability [3] | viability [4] | viability [5] | differential viability (reversal) ([6]; H69AR cells + 2 uM doxorubicin) | viability [6, 9] | viability [6, 10] | inhibition [7] | inhibition [8] |
| --- | --- | --- | --- | --- | --- | --- | --- | --- | --- | --- |
| CC(C(=O)N1CCCCC1)n1sc2ccccc2c1=O (stereo not given) | 119 | 102% (inactive) | 119% (inactive) | 88% (inactive) | 87.4% (inactive) | 3.18% (inactive) | 84.3% | 87.4% | -1.71% (inactive) | 11.4% (inactive) |
| COCCCNC(=O)C(Cc1ccccc1)NS(=O)(=O)c1ccc2c(c1)c(=O)n(C)c(=O)n2C (stereo not given) | 101 | 95.5% (inactive) | 101% (inactive) | 96.8% (inactive) | 89.2% (inactive) | 3.26% (inactive) | 85.9% | 89.2% | -2.63% (inactive) | -3.97% (inactive) |
| CC(n1cnnn1)C12CC3CC(CC(C3)C1)C2 (stereo not given) | 88.5 | 96% (inactive) | 88.5% (inactive) | 93.4% (inactive) | 96% (inactive) | 11.3% (inactive) | 84.7% | 96% | -1.2% (inactive) | 1.97% (inactive) |
| Nc1ccc(C(=O)O)c(O)c1 | 100 | 113% (inactive) | 100% (inactive) and 130% (inactive) | 105% (inactive) and 87.5% (inactive) | 78.2% (inactive) and 90.7% (inactive) | -28.9% (inactive) and 6.59% (inactive) | 107% and 84.1% | 78.2% and 90.7% | -1.82% (inactive) | 15.8% (inactive) |
| COC(=O)c1cc(Br)c(=O)n(-c2nccs2)c1 | 121 | 93.5% (inactive) | 121% (inactive) | 107% (inactive) | 96.5% (inactive) | 9.32% (inactive) | 87.2% | 96.5% | -4.27% (inactive) | -6.39% (inactive) |
| Cc1csc2ncc(C(=O)N3CCc4ccccc43)c(=O)n12 | 95.5 | 109% (inactive) | 95.5% (inactive) | 86% (inactive) | 89% (inactive) | -3.54% (inactive) | 92.5% | 89% | -7.2% (inactive) | 4% (inactive) |
| COc1ccccc1N1C(=O)c2ccccc2NC1c1ccncc1 (stereo not given) | 104 | 100% (inactive) | 104% (inactive) | 101% (inactive) | 104% (inactive) | 9.81% (inactive) | 94% | 104% | -1.51% (inactive) | -7.14% (inactive) |
| COCCCn1c(SCC(=O)Nc2cccc(C)n2)nnc1-c1ccco1 | 95 | 82.5% (inactive) | 95% (inactive) | 106% (inactive) | 98.5% (inactive) | 12.9% (inactive) | 85.6% | 98.5% | -3.6% (inactive) | -2.95% (inactive) |
| Cc1cc2cc(CN(CCCN3CCOCC3)C(=O)NC3CCCCC3)c(=O)[nH]c2cc1C | 73.5 | 83% (inactive) | 73.5% (inactive) | 70.2% (inactive) | 82.8% (inactive) | 6.29% (inactive) | 76.5% | 82.8% | -5.07% (inactive) | -2.26% (inactive) |
| COc1ccc(N2C(N)=C(C#N)C(c3cccnc3)C3=C2CC(C)(C)CC3=O)cc1 (stereo not given) | 106 | 90% (inactive) | 106% (inactive) | 79.5% (inactive) | 20.6% (active) | -3% (inactive) | 23.6% | 20.6% | -8.9% (inactive) | 0.32% (inactive) |
| Cc1cc(C)nc(Sc2ccc3nnc(C(F)(F)C(F)(F)C(F)(F)F)n3n2)n1 | 83.5 | 86.5% (inactive) | 83.5% (inactive) | 99.6% (inactive) | 102% (inactive) | 14.1% (inactive) | 87.6% | 102% | -6.89% (inactive) | 3.93% (inactive) |
| COC(=O)c1sc2ccccc2c1NC(=O)c1cccs1 | 97.5 | 99.5% (inactive) | 97.5% (inactive) | 82.1% (inactive) | 82.1% (inactive) | -17.2% (inactive) | 99.3% | 82.1% | -2.08% (inactive) | -5.87% (inactive) |
| CCCCCC(=O)N1CC2(CC)CN(C(=O)CCCCC)CC(CC)(C1)C2=O | 89 | 124% (inactive) | 89% (inactive) | 91.7% (inactive) | 83.3% (inactive) | -6.35% (inactive) | 89.7% | 83.3% | 0.51% (inactive) | -7.33% (inactive) |
| CC1=C(C(=O)OCCOC(C)C)C(c2cc3c(cc2Br)OCO3)C2=C(CCCC2=O)N1 (stereo not given) | 102 | 111% (inactive) | 102% (inactive) | 86.2% (inactive) | 80.8% (inactive) | 1.89% (inactive) | 78.9% | 80.8% | -2.8% (inactive) | 6.07% (inactive) |
| CCOC(=O)N1CCN(C(=O)CCc2ccc(S(=O)(=O)NCCc3ccccc3)cc2)CC1 | 89.5 | 102% (inactive) | 89.5% (inactive) | 87.2% (inactive) | 101% (inactive) | 17.6% (inactive) | 83.1% | 101% | -0.13% (inactive) | -4% (inactive) |
